# UHRF1 binding: human UHRF1 methylated DNA binding inhibitors | UHRF1 binding to methylated oligo, TR-FRET | inhibition, % at 4.4 µM | hit rate 0.75% among 370,000; in the data active = inhibition above about 21%;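 also: UHRF1 SRA domain binding a hemimethylated CpG hairpin DNA probe; 0% = median of test compound wells and 100% = reference inhibitor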
# Target sequence (Q96T88 whole entry, looked up, the tested form may be a part): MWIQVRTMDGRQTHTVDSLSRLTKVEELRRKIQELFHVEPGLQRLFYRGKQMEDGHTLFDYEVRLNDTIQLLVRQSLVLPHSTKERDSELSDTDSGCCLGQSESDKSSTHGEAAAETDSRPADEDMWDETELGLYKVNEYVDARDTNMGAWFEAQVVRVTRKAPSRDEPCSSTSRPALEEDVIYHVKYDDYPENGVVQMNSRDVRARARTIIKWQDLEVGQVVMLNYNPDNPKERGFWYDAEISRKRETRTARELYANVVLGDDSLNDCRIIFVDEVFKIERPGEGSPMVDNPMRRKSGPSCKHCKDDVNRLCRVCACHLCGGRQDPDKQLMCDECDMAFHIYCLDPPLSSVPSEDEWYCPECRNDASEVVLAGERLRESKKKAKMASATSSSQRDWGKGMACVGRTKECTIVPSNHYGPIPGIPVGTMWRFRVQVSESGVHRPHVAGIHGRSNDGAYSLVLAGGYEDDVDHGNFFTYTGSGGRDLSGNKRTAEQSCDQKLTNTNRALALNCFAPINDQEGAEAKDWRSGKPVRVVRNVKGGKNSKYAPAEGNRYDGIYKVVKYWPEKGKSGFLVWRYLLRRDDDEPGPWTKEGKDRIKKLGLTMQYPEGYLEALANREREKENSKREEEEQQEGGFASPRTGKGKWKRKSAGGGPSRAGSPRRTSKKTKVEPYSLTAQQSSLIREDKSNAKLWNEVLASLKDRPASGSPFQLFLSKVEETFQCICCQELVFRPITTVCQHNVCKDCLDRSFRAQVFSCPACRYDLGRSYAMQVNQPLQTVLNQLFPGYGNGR
# ASAP1 GAP inh: blocks human ASAP1-stimulated Arf1 GTP hydrolysis; Q9ULH1; GDP FP detection; inhibition, % at 16.5 µM; hit rate 0.19% among 360,000; AID 624377; in the data active = inhibition above about 25%;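 also: 0% = vehicle with enzyme and substrate and 100% = no enzyme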
# ARFGAP1 inh: inhibitors of rat ARFGAP1. Q62848. AID 651572. inhibition, % at 16.5 µM. hit rate 0.26% among 360,000. Arfgap1-stimulated ARF1 GTP hydrolysis, GDP FP detection;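 active = inhibition above a per-plate limit, mean inhibition of low control wells plus 3 SD, cut at about 25% in these data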;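 also: 0% = DMSO wells with enzyme and 100% = wells lacking Arfgap1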
#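 material = rat Arfgap1 catalytic domain, aa 1-136 | also added = human ARF1(Δ1-17)-GTP substrate | compound dosing = one concentration, 16.5 µM, DMSO 1.26% | times = GTP hydrolysis reaction 2 h at 25 °C | measured by = FP, GDP Alexa 633 tracer displaced from anti-GDP antibody, 620/688 nm | evaluation = percent inhibition of Arfgap1-stimulated GTP hydrolysis | replication = single well per compound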
# TDP2 inh: blocks human TDP2 phosphodiesterase activity | inhibition, % at 12.8 µM | recombinant TDP2, T5PNP hydrolysis, p-nitrophenol absorbance 415 nm | AID 720702 | O95551 | hit rate 0.34% among 370,000;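 active = inhibition above the mean of all tested compounds plus 3 SD, set per campaign, cut at about 25% in these data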;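 also: 0% = DMSO with enzyme and 100% = buffer with substrate but no TDP2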
#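 Incubation: 2 h at 37 °C; Test system: recombinant human TDP2; Quantity: enzyme 120 nM; Read-out basis: percent inhibition; Medium: 50 mM Tris-HCl pH 7.5 with Mg2+, KCl, DTT, BSA; Repeats: single replicate; Compound: 12.8 µM single point, 1% DMSO; Signal: epi absorbance; Reagent: 5 mM T5PNP chromogenic substrate; Benchmarks: no-enzyme high, DMSO-plus-enzyme low.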
# LEDGF integ inh: blocks HIV-1 LEDGF/p75-dependent DNA integration | inhibition, % at 3.7 µM | TR-FRET IN-LEDGF/p75 DNA integration, Eu/Cy5 | hit rate 0.64% among 370,000;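 active = inhibition above the screen-wide mean plus 3 SD, cut at about 13% in these data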;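 also: signal is the Cy5 over europium emission ratio at 671 and 618 nm; 0% = plate median of compound wells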
# MBD2 inh: inhibitors of human MBD2 binding to methylated oligonucleotide | Q9UBB5 | TR-FRET | inhibition, % at 4.4 µM | hit rate 0.31% among 370,000; in the data active = inhibition above about 13%
# * = called active by the depositor; . = no result shown. Sampled rows, rich in hits. Any-hit rate of the full collection: about 2%.
SMILES,UHRF1 binding,ASAP1 GAP inh,ARFGAP1 inh,TDP2 inh,LEDGF integ inh,MBD2 inh
CCOC(=O)C1=NOC(C(=O)Nc2nccs2)(C(=O)C2CC2)C1 (centres undefined),0,.,.,2,0,-2
Cc1ccc(-c2nc3c4ccccc4ccn3c2CC2CCCCC2)cc1,20,-5,1,0,0,12
CC(C)C[C@@H](CNCC(=O)[C@H](Cc1c[nH]c2ccccc12)NC(=O)c1[nH]cnc1C(=O)N[C@H](CN)CC(C)C)NC(=O)c1nc[nH]c1C(=O)N[C@@H](CC(=O)O)C(=O)O,22*,0,8,8,1,9
COc1ccccc1NC(=O)COC(=O)c1cc([N+](=O)[O-])ccc1N1CCCC1,35*,8,2,4,0,-2
Cc1ccc(-c2nnc3ccc(SCC(=O)NCc4ccco4)nn23)cc1,22*,-6,-6,0,-3,13
O=C(O)c1cccc2cc(-c3ccccc3)oc(=O)c12,2,7,4,7,-3,0
COc1ccc(OC)c(CCNC(=O)C2CCN(c3ncnc4c3nc3n4CCCCC3)CC2)c1,26*,6,4,0,-3,0
Cc1ccc(CNC(=O)Cc2ccc(-n3cccc3)cc2)cc1,-4,-2,-6,6,-1,1
O=C1[C@H](c2ccccc2)[C@@H](c2ccccc2)N1c1ccncc1,22*,-2,3,1,-1,9
CCC(C)NS(=O)(=O)c1ccc(OCC(=O)NCc2ccco2)cc1 (centres undefined),25*,0,-3,11,2,-1
O=C(O)CSCCc1ccccn1,21*,-7,4,6,2,10
COC(=O)[C@]12C[C@H](CC(=O)NCC34CC5CC(CC(C5)C3)C4)C(=O)N(CCC3=CCCCC3)C1=C[C@H](C(C)C)O[C@@H]2C1CC1,5,.,.,-4,7,1
CC(O)(CS(=O)(=O)Cc1ccccc1)c1ccc(Cl)cc1 (centres undefined),-4,-3,-1,7,-2,4
O=C(O)/C(=C\c1ccco1)NC(=O)c1ccco1,1,-2,10,-8,8,0
O=C(NCc1ccccc1)c1cccc(OCC(=O)N2CCN(C(=O)c3ccco3)CC2)c1,21*,5,-9,8,3,8
c1ccc(-c2ccc(OCCOCCn3cncn3)cc2)cc1,1,14,6,7,2,1
COC(=O)C[C@H]1CC[C@@H]2[C@@H](COc3ccc(NC(=O)C4CCCCC4)cc3C(=O)N2C)O1,0,.,.,10,-2,-3
COc1ccc(NS(=O)(=O)c2cccc(C(=O)NCC3(N4CCCCC4)CCCCC3)c2)cc1,25*,4,3,1,3,3
O=C(CC1C(=O)NCCN1C/C=C/c1ccccc1)NCCc1ccncc1 (centres undefined),23*,-13,4,-1,0,10
COCCNc1nc(NCCCN2CCCC2=O)c2sc(-c3ccccc3)cc2n1,-6,19,2,-10,-3,-2
O=C(O)CSc1nc2sc3c(c2c(=O)n1-c1ccccc1)CCC3,1,6,4,-4,0,3
COc1ccc(NC(=O)CN(C)C(=O)c2ccc(S(=O)(=O)N3CCOCC3)cc2)cc1,1,1,-5,3,-2,1
CCC1(C)Cc2c(sc(NC(=S)NC(=O)c3ccccc3)c2C#N)CO1 (centres undefined),1,10,-9,-6,-2,3
Cc1cnc(C(=O)N2CCc3c([nH]c4ccccc34)C2c2ccc(F)cc2)cn1 (centres undefined),21*,-1,0,-7,0,4
CC(=O)N1CCCN(C(=O)CN2C(=O)CC(C)(C)S(=O)(=O)c3ccccc32)CC1,1,.,.,5,1,-4
SMILES,UHRF1 binding,ASAP1 GAP inh,ARFGAP1 inh,TDP2 inh,LEDGF integ inh,MBD2 inh
Nc1ccc(C(=O)N/N=C/c2cn(Cc3ccc(F)cc3)c3ccccc23)cc1,-3,3,15,-6,-5,4
O=C1N2CCc3ccccc3C2CS(=O)(=O)N1Cc1ccc(F)cc1 (centres undefined),-5,.,.,-2,2,-2
O=C(c1ccccc1)c1ccc(N2CCOCC2)cc1,2,-11,3,-2,5,-5
C#CC[N+]1(CC#Cc2ccccc2)CCCCC1,38*,16,15,-9,1,3
COc1cc(-c2c(C(=O)c3ccccc3)[nH]c(N)c2C(N)=O)ccc1F,95*,-7,-3,-14,2,1
COC(=O)c1cc(NC(=O)CC2SC(=Nc3ccccc3)N(CCc3c[nH]c4ccccc34)C2=O)cc(C(=O)OC)c1 (centres undefined),0,28*,16,-3,3,-1
Oc1ccccc1-c1cc(-c2ccc3c(c2)OCCO3)n[nH]1,-3,28*,11,4,-1,2
NC(Cc1c[nH]c2ccccc12)C(=O)NCc1ccco1 (centres undefined),0,8,2,4,0,1
Cc1ccc(N=Cc2ccc(N(C)C)cc2)cc1,17,-6,8,8,2,7
COc1cccc(NC(=O)CN(C)C(=O)CSCC(=O)Nc2ccc(C)cc2)c1,29*,-1,-8,0,0,2
O=C1C[C@@H](c2ccccc2)N=C2N(CC3CC3)C/C(=C/c3ccccc3)N12,-3,.,.,2,3,4
O=C(O)c1cc(N/N=C/c2ccc(N3CCOCC3)s2)ccc1Cl,93*,-4,-14,15,68*,43*
COc1ccc(Cn2ccc3ccc(-c4ccc5ccn(C(=O)c6ccccc6OC)c5c4)cc32)cc1,-5,.,.,-7,3,-1
Cc1ccc(S(=O)(=O)N2CCCCC2)cc1NC(=O)COC(=O)c1cccn1C,40*,-10,-4,2,-5,3
CCCc1nc2c(C)cc(Br)cn2c1Cc1ccccc1C(F)(F)F,22*,7,14,-1,1,9
O=C(CSc1n[nH]c(=O)n1-c1ccc2c(c1)OCCO2)Nc1ccccc1,27*,-2,-3,21,1,-2
Cc1cccnc1NC(=O)/C=C/c1ccc2c(c1)OCO2,23*,7,-2,14,7,6

# Source: PubChem BioAssay (The Scripps Research Institute Molecular Screening Center)
